# Yeast growth inh: growth inhibitors of yeast BB579 in restrictive medium, primary screen, yeast lifespan-shortening project, S. cerevisiae. 0.51% of 140,000 active. inhibition, % at 10 µM. AID 804, 2007. OD615, 48 h;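 active = inhibition above a set limit, 3 SD over the mean compound inhibition, cut at about 44% in these data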
#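 Test system: S. cerevisiae DeaD strain BB579 yeast; Medium: restrictive CSMM-D medium; Compound: one dose, 10 µM compound with 0.25% DMSO; Incubation: 4 h cell preincubation, 48 h compound exposure, 30 °C humidified; Signal: OD at 615 nm; Benchmarks: amphotericin B at 10 µg/mL as positive control.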
# PostGolgi yeast: phenotypic screen on post-Golgi transport, primary screen; post-Golgi transport phenotypic cell assay; inhibition, % at 10 µM; 0.9% of 98,000 active; AID 739, 2007;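 also: yeast cells grown in 1536-well plates; yeast grown about 18 h at 30C before absorbance read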
# PostGolgi ctrl: growth inhibition of yeast control strain, primary screen, counter-screen for post-Golgi transport modulator project; 5% of 98,000 active; efflux-deficient yeast background strain, growth absorbance A615, 16 h; AID 738, 2007; inhibition, % at 10 µM
# Yeast lifespan up: compounds extending yeast replicative lifespan, primary screen, S. cerevisiae, OD615; AID 775, 2007; S. cerevisiae growth with nicotinamide; deaD strain in restrictive glucose medium; inhibition of the nicotinamide effect, % at 10 µM; 0.68% of 130,000 active;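 active = inhibition above a set limit, placed 3 SD over the median of all compounds, cut at about 26% in these data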;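 also: 0% = nicotinamide-treated wells and 100% = cells grown without nicotinamide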
#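 Measured by: optical density (absorbance) at 615 nm; System: modified budding yeast, DeaD strain; Medium: restrictive CSMM-D dextrose medium; Timing: 4 h preincubation then 48 h treatment at 30 °C.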
# Active calls of the source: *; nt = not tested or not shown. Only a selection was taken, and hits are over-represented in it overall. Rule as the data show it, unless noted: active = inhibition above about 30%; inactive = the rest.
SMILES,Yeast growth inh,PostGolgi yeast,PostGolgi ctrl,Yeast lifespan up
CCC(C)NC(=O)c1c(N)n(CC2CCCO2)c2nc3ccccc3nc12 (stereo not given),-28.7,-0.3,56.0*,-7.5
FC(F)(F)C1=NC(C(F)(F)F)=NP(N2CCOCC2)(N2CCOCC2)=N1,-26.1,-0.6,1.4,-9.4
Clc1cccc(C2NCCc3[nH]cnc32)c1 (stereo not given),-22.0,-28.3,39.6*,-2.3
C=CCN(c1ccc(C(=O)N(CC)CC)cc1)S(C)(=O)=O,-12.1,nt,nt,nt
COc1ccc(CCNC(=O)c2c(N)n(CCN3CCOCC3)c3nc4ccccc4nc23)cc1,28.1,-3.1,35.3*,-22.6
Cc1ccc2c(c1)CC1(CN2C)C(=O)NC(=O)N(CCc2ccccc2)C1=O (stereo not given),7.0,9.3,37.0*,1.7
Nc1c(C(=O)NCCc2ccccc2)c2nc3ccccc3nc2n1CCN1CCOCC1,99.2*,50.2*,40.0*,-34.6
Cc1cc(C=C2C(=O)NC(=O)NC2=O)c(C)n1-c1ccc2c(c1)OCO2,-18.8,nt,nt,-3.5
CN(CC1COc2ccccc2O1)c1nc(-c2cccnc2)nc2ccccc12 (stereo not given),-7.1,5.8,69.6*,-16.2
CCN(CCNc1ccc([N+](=O)[O-])c2cccnc12)S(=O)(=O)c1ccc(Cl)cc1,-53.0,16.2,34.8*,-26.3
CCN1C(=O)C(=Cc2ccc(C)s2)C(=O)N(CC)C1=S,-18.9,nt,nt,65.8*
CCC(=NCCO)c1c(O)n(C2CCCCC2)c(=O)[nH]c1=O,-11.7,0.3,4.8,-1.7
CCCCn1c(O)c(C(C)=NCc2ccc(F)cc2)c(=O)[nH]c1=O,-68.0,1.4,11.4,15.6
CCCCCCN=C(C)c1c(O)n(CCCC)c(=O)[nH]c1=O,-26.8,8.5,38.1*,-8.1
COc1ccc(-n2c(O)c(C=Nc3c(C)n(C)n(-c4ccccc4)c3=O)c(=O)[nH]c2=O)cc1,-14.2,-0.6,-1.1,-19.1
Cc1cc(C=C2C(=O)N(C)C(=S)N(C)C2=O)c(C)n1C1CCCC1,-4.8,1.8,12.4,14.2
CCOc1ccc(-n2c(O)c(C=NCCN(CC)CC)c(=O)[nH]c2=O)cc1,-52.0,-1.0,36.3*,-3.2
Nc1c(C(=O)NCCN2CCOCC2)c2nc3ccccc3nc2n1Cc1ccco1,-29.5,-9.5,11.8,-6.0
CCCCn1c(O)c(C=NC2CC3CCC2(C)C3(C)C)c(=O)[nH]c1=O (stereo not given),-20.5,5.5,62.8*,7.0
CCN(CC)C(=O)c1ccc(N2C(=O)C3CC=C(Cl)CC3C2=O)cc1 (stereo not given),-1.7,-1.6,13.1,26.4*
CN(C)C1(c2nnnn2CCOC(=O)Nc2ccc(Cl)cc2)CCCCC1,-12.3,2.5,11.5,66.0*
Cc1ccc(NP(=O)(Oc2ccccc2F)Oc2ccccc2F)cc1,-49.6,13.6,36.2*,17.4
Cn1c(O)c(C(=O)c2ccccc2Cl)c(=O)n(C)c1=O,3.0,nt,nt,nt
CNC(=O)Oc1cccc(-c2cn3cc(OC(=O)NC)ccc3n2)c1,50.8*,nt,nt,-2.7
CCOc1cc2[nH]c(=S)n(CCCC(=O)N3CCC4(CC3)OCCO4)c(=O)c2cc1OCC,-10.1,6.1,39.4*,-24.4
SMILES,Yeast growth inh,PostGolgi yeast,PostGolgi ctrl,Yeast lifespan up
CC(C)c1ccc(N2C(=O)NC(=O)/C(=C/C=C/c3ccco3)C2=O)cc1,-21.4,nt,nt,11.3
CCN1CCN(c2ncnc3ccc(Br)cc23)CC1,-82.1,-4.0,32.2*,-10.5
Cc1oc(-c2ccccc2Cl)nc1CN1C(=O)CN=C(c2ccccc2)c2ccccc21,-41.6,nt,nt,10.6
N#Cc1ccccc1Cn1cc(C(=O)C2CC2)c2ccccc21,-9.9,-7.5,4.9,-17.4
CC(C)Oc1cccc(NC(=O)c2cccn(Cc3ccc4c(c3)OC(F)(F)O4)c2=O)c1,-73.7,0.0,19.0,-3.6
COCCNC(=O)c1c(N)n(Cc2ccco2)c2nc3ccccc3nc12,-40.8,-1.1,50.8*,1.3
CC/C(=N\N1CCCCCC1)c1c(O)n(-c2ccccc2C)c(=O)[nH]c1=O,-29.9,nt,nt,-1.3
Cc1sc2ncn(CC(=O)NCC(=O)N3CCC4(CC3)OCCO4)c(=O)c2c1C,31.6,3.7,-6.0,1.7
Cc1cc(C)cc(N2C(=O)NC(=O)/C(=C\C=C\c3ccco3)C2=O)c1,-13.1,nt,nt,28.4*
CCc1cc2c(s1)NC(=O)CN=C2c1cccs1,-37.3,27.2,19.2,-4.8
Cc1ccc2c(c1)C1CN(C)CCC1N2C(=O)COc1ccc(S(=O)(=O)N2CCOCC2)cc1 (stereo not given),14.7,4.1,-1.8,-2.2
CCN1C(=O)C(=Cc2cc(C)n(C3CC3)c2C)C(=O)N(CC)C1=S,-52.5,nt,nt,1.3
CN1C2CCC1/C(=C/c1ccccn1)C(=O)/C2=C\c1ccccn1,-31.3,nt,nt,37.2*
CC1CCCCN1CC(=O)c1ccc2cc[nH]c2c1 (stereo not given),-25.2,-1.3,12.4,-3.2
CCc1ccccc1N1C(=O)/C(=C/c2ccc(N3CCN(C)CC3)o2)C(=O)NC1=S,2.5,nt,nt,-1.7
CC(NC1CCCCC1)C(O)C12CC3CC(CC(C3)C1)C2 (stereo not given),-3.6,-2.3,1.3,-8.8
O=C1NC(=O)N(CCC2=CCCCC2)C(=O)/C1=C/c1ccc(O)cc1,-40.5,nt,nt,41.0*
O=C(CSC1c2ccccc2-c2ccccc21)N/N=C/c1ccccc1O,-35.3,4.4,12.1,9.9
COc1ccc(/C=C2\C(=O)NC(=O)N(CCC3=CCCCC3)C2=O)c(OC)c1,-21.0,nt,nt,18.8
Cc1ccc(-n2nc(C)c(C3C(C#N)=C(N)Oc4c3c(=O)oc3ccccc43)c2Cl)cc1 (stereo not given),-62.9,7.5,38.9*,-7.2
CC(C)CCNC(=O)c1c(N)n(CC2CCCO2)c2nc3ccccc3nc12 (stereo not given),-33.7,-1.9,56.8*,-10.0
CN=C(SCc1cc2c(cc1Cl)OCO2)c1c(O)n(C)c(=O)n(C)c1=O,18.5,-8.1,4.9,56.5*
CC12CN3CC(C)(CN(C1)C3c1cccs1)C2O (stereo not given),6.2,5.0,4.0,-7.6
CCCCn1c(O)c(C(CC)=NCc2ccc(F)cc2)c(=O)[nH]c1=O,-32.3,23.4,31.0*,-27.9
CCCCCc1nc2ccccc2c(=O)n1-c1ccccc1[N+](=O)[O-],-20.7,nt,nt,7.4
SMILES,Yeast growth inh,PostGolgi yeast,PostGolgi ctrl,Yeast lifespan up
O=C(O)CCCc1ccc(N(CCCl)CCCl)cc1,-22.9,nt,nt,27.1*
N#CSCC(=O)N1c2ccccc2CCc2ccccc21,-51.0,nt,nt,43.4*
Cn1c2ccccc2c2c(C(=O)N3CCC4(CC3)OCCO4)cn(C3CCCC3)c(=O)c21,-9.8,32.9*,4.1,-26.8
[N-]=[N+]=CC(=O)OC[C@H](N)C(=O)O,-35.0,nt,nt,5.8
CCC(C)OC(=O)c1c(N)n(Cc2cccs2)c2nc3ccccc3nc12 (stereo not given),-28.4,15.7,50.1*,-7.4
CCOC(=O)CCN=Cc1c(O)n(-c2ccc(Br)cc2)c(=O)[nH]c1=O,-33.2,0.8,19.1,-11.9
CC(C)(C)C(=O)OCC12CCC(O1)C1(C)C(=O)OCC21 (stereo not given),-11.8,nt,nt,4.6
Cc1cc(C=C2C(=O)NC(=S)NC2=O)c(C)n1-c1ccc2c(c1)OCO2,-39.4,nt,nt,39.1*
Cc1ccnc(-n2c(-c3ccccc3)nc3ccccc3c2=O)c1,-38.0,0.3,33.8*,4.2
